The text below walks through data of ChEMBL document CHEMBL3817734, “Structure-activity relationships of vanillic acid ester analogs in inhibitory effect of antigen-mediated degranulation in rat basophilic leukemia RBL-2H3 cells” (Bioorg Med Chem Lett, 2016).

pIC50: −log10 of the molar value. Activity calls are given as the source filed them. The rule behind the calls is not given here.

Data set [1] has as its system RBL-2H3. The experiment in a line: Anti-allergic activity in RBL2H3 cells assessed as inhibition of anti-DNP-IgE-induced degranulation at 30 to 300 uM incubated for 20 mins followed by DNP-labeled human serum albumin addition measured after 1 hr by beta-hexosaminidase release assay. Type of data set: functional, cell-based. As to conditions: Rattus norvegicus. The procedure, abridged:
(§1)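 DNP-IgE-sensitized RBL-2H3 cells were pretreated with test samples for 20 min, with 75 μM oxatomide as positive control, then stimulated with DNP-HSA for 1 h. Degranulation was read as β-hexosaminidase release. Compounds were dissolved in culture medium containing cyclodextrin (CD). Data are the mean of three independent cultures ± SD, compared with control by Dunnett's test.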

Data set [2] relates to RBL-2H3. The data set is described as follows: Anti-allergic activity in RBL2H3 cells assessed as inhibition of anti-DNP-IgE-induced degranulation at 100 to 1000 uM incubated for 20 mins followed by DNP-labeled human serum albumin addition measured after 1 hr by beta-hexosaminidase release assay. Type of data set: functional, cell-based. The note with it: Rattus norvegicus. An outline of the steps: as §1

The nature of data set [3]: Drug level in RBL2H3 cells treated with ferulic acid. Type of data set: ADME, cell-based. The note with it: rat, rbl-2h3.
The subject of data set [4] is RBL-2H3. The experiment in a line: Anti-allergic activity in RBL2H3 cells assessed as inhibition of anti-DNP-IgE-induced degranulation incubated for 20 mins followed by DNP-labeled human serum albumin addition measured after 1 hr by beta-hexosaminidase release assay. Type of data set: functional, cell-based. As to conditions: Rattus norvegicus. An outline of the steps:
as §1

The nature of data set [5]: Drug level in RBL2H3 cells treated with butyl vanillate assessed as esterase-mediated compound formation. Type of data set: ADME, cell-based. The note with it: rat, rbl-2h3.
A short description of data set [6]: Drug metabolism in RBL2H3 cells assessed as vanillin and vanillic acid formation. Type of data set: ADME, cell-based. The note with it: rat, rbl-2h3.
Data set [7] can be described thus: Increase in anti-DNP-IgE-induced degranulation in RBL2H3 cells incubated for 20 mins followed by DNP-labeled human serum albumin addition measured after 1 hr by beta-hexosaminidase release assay. Type of data set: cell-based. The note with it: rat, rbl-2h3, 1 h. The procedure, abridged:
as §1

Data set [8] is described as follows: Cytotoxicity in RBL2H3 cells. Type of data set: cell-based. As to conditions: rat, rbl-2h3.
The subject of data set [9] is RBL-2H3. The experiment in a line: Anti-allergic activity in RBL2H3 cells assessed as inhibition of anti-DNP-IgE-induced degranulation at 1000 uM incubated for 20 mins followed by DNP-labeled human serum albumin addition measured after 1 hr by beta-hexosaminidase release assay. Type of data set: functional, cell-based. The note with it: Rattus norvegicus. The procedure, abridged: as §1

Data set [10] is described as follows: Drug metabolism in RBL2H3 cells assessed as esterase-mediated vanillic acid formation. The note with it: rat, rbl-2h3. Type of data set: ADME, cell-based.
A short description of data set [11]: Drug metabolism in RBL2H3 cells assessed as esterase-mediated butanol formation. Type of data set: ADME, cell-based. The note with it: rat, rbl-2h3.
Data set [12] can be described thus: Solubility of compound in water. Type of data set: physicochemical. As to conditions: buffer.

By pIC50 is commonly meant the IC50 on a negative log10 scale, so that one unit is a factor of ten.

Consider `CCCCOC(=O)c1cccc(O)c1`, for which the inhibition entry in the data set with RBL-2H3 [1] was “Active”.

Take `COc1cc(C=O)ccc1O` [VANILLIN]: the inhibition result with RBL-2H3 [2] is “inactive”. For the same compound, the Drug metabolism entry in [3] is “metabolite_detected”.

Take `COc1cc(C(=O)OC(C)C)ccc1O`: the pIC50 in the data set on RBL-2H3 [4] was 3.38.

As to `CCOC(=O)CCc1ccc(O)c(OC)c1`, in the data set with RBL-2H3 [1], the inhibition entry is “inactive”.

Take `COc1cc(C(=O)O)ccc1O` [VANILLIC ACID]: in the data set with RBL-2H3 [2], the inhibition result was “inactive”. The Drug metabolism result in [3] and in [5] was “metabolite_detected” in each case.

As for `COc1cc(/C=C/C(=O)O)ccc1O` [FERULATE], the Drug metabolism entry in data set [6] is reported as “metabolite_detected”. For the same compound, the inhibition result with RBL-2H3 [4] is “Active”.

Turning to `CCCCOC(=O)c1ccc(OC)c(O)c1`, in the data set with RBL-2H3 [1], the inhibition result was “Active”.

Consider `CCCOC(=O)c1ccc(O)c(OC)c1`, for which the pIC50 with RBL-2H3 [4] was 3.53.

Regarding `CCCCOC(=O)c1ccc(OC)cc1`, the inhibition result with RBL-2H3 [1] is “inactive”.

In the case of `CCCCCCCCOC(=O)c1ccc(O)c(OC)c1`, the Activity entry in data set [7] and in [8] was “Toxic” each time.

Regarding `CCCCOC(=O)c1ccccc1`, the inhibition result with RBL-2H3 [1] was “inactive”.

Regarding `CCCCOC(=O)c1cccc(OC)c1`, the inhibition entry with RBL-2H3 [1] is “inactive”.

For the compound `CCCOC(=O)Cc1ccc(O)c(OC)c1`, the inhibition entry with RBL-2H3 [1] was “inactive”.

As for `COC(=O)c1ccc(O)c(OC)c1` [METHYL VANILLATE], the inhibition result in the data set on RBL-2H3 [9] was “Active”. The pIC50 in the data set with RBL-2H3 [4] was 3.19.

As for `CCCCOC(=O)c1ccc(O)c(OC)c1`, the Drug metabolism result in data set [10] and in [11] was “metabolite_detected” throughout. Besides, the pIC50 in the data set on RBL-2H3 [4] is 3.70. The Activity result in data set [8] is on record as “Non-toxic”. Moreover, the solubility result in [12] was “soluble”.

Turning to `CCCCOC(=O)c1ccc(O)cc1`, the inhibition entry with RBL-2H3 [1] is “Active”.
